Reference: ChEMBL document CHEMBL1151962, “Identification of N,1,4,4-tetramethyl-8-{[4-(4-methylpiperazin-1-yl)phenyl]amino}-4,5-dihydro-1H-pyrazolo[4,3-h]quinazoline-3-carboxamide (PHA-848125), a potent, orally available cyclin dependent kinase inhibitor” (J Med Chem, 2009)
≈ marks a conversion by molar mass, not a printed value.

Key:
[1] = Solubility at pH 7; type: physicochemical; conditions: buffer
[2] = target: Cyclin-dependent kinase 2 (Homo sapiens, UniProt P24941); assay: Inhibition of CDK2/Cyclin A
[3] = target: T1, Aurora kinase A (Homo sapiens, UniProt O14965); assay: Inhibition of Aurora A
T1 sequence (O14965 whole entry): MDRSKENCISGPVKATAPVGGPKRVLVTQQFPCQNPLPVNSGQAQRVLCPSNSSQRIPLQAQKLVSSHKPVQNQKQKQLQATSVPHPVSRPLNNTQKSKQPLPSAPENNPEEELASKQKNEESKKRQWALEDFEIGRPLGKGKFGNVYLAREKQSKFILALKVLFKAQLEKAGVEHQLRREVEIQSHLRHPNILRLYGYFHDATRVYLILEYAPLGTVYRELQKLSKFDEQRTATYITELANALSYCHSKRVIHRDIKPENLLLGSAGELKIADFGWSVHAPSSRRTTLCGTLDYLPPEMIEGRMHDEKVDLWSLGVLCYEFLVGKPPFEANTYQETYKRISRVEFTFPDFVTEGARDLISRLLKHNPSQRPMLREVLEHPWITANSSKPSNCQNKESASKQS

[4] = system: A2780; assay: Antiproliferative activity against human A2780 cells after 72 hrs by cell Titer_Glo assay; type: functional, cell-based; conditions: A2780, 72 h
Summary of the method: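 A2780 cells were seeded at 10000–30000 cells/cm² in medium with 10% FCS. After 24 h they were treated with serial dilutions of compound, in two replicates. Cell amount was read by Cell Titer Glo 72 h after treatment. IC50 came from sigmoidal fitting.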

Row | SMILES | solubility [1] [µM] | IC50 [2] [nM] | IC50 [3] [nM] | IC50 [4] [nM]
1 | Cn1nc(C(N)=O)c2c1-c1nc(Nc3ccccc3)ncc1CC2(C)C | < 1 | 24 | > 10000 | 170
2 | CNC(=O)c1nn(C)c2c1CCc1cnc(Nc3ccccc3)nc1-2 | 1 (≈ 0.334 µg/mL) | – | – | –
3 | Cn1nc(C(=O)Nc2ccccc2)c2c1-c1nc(Nc3ccccc3)ncc1CC2 | 1 (≈ 0.396 µg/mL) | – | – | –
4 | Cn1nc(C(=O)NCc2ccccc2)c2c1-c1nc(Nc3ccccc3)ncc1CC2 | 1 (≈ 0.41 µg/mL) | 1050 | 374 | 580
5 | Cn1nc(C(N)=O)c2c1-c1nc(Nc3ccc(N4CCOCC4)cc3)ncc1CC2 | 10 (≈ 4.05 µg/mL) | 14 | 51 | 120
6 | Cn1nc(C(N)=O)c2c1-c1nc(Nc3ccccc3)ncc1CC2 | 3 (≈ 0.961 µg/mL) | – | – | –
7 | CN1CCN(c2ccc(Nc3ncc4c(n3)-c3c(c(C(N)=O)nn3C)CC4)cc2)CC1 | 156 (≈ 65.3 µg/mL) | 2 | 53 | 30
8 | Cn1nc(C(=O)NC2CC2)c2c1-c1nc(Nc3ccccc3)ncc1CC2 | 1 (≈ 0.36 µg/mL) | – | – | –
9 | Cn1nc(C(=O)NC2CCCC2)c2c1-c1nc(Nc3ccccc3)ncc1CC2 | 1 (≈ 0.388 µg/mL) | – | – | –
10 | Cn1nc(C(=O)NCCO)c2c1-c1nc(Nc3ccccc3)ncc1CC2 | 7 (≈ 2.55 µg/mL) | 74 | 364 | 2380

Next, values leading:

Row | solubility [1] [µM] | IC50 [2] [nM] | IC50 [3] [nM] | IC50 [4] [nM] | SMILES
11 | 193 (≈ 81 µg/mL) | 83 | 2940 | 500 | CNC(=O)c1nn(C)c2c1C(C)(C)Cc1cnc(Nc3cccc(CN(C)C)c3)nc1-2
12 | 46 (≈ 20.6 µg/mL) | 137 | 649 | 370 | CNC(=O)c1nn(C)c2c1C(C)(C)Cc1cnc(Nc3ccc(N4CCOCC4)cc3)nc1-2
13 | 160 (≈ 76.1 µg/mL) | 47 | 1580 | 390 | CNC(=O)c1nn(C)c2c1C(C)(C)Cc1cnc(Nc3cccc(OC4CCN(C)CC4)c3)nc1-2
14 | 182 (≈ 83.8 µg/mL) | 31 | 1000 | 530 | CNC(=O)c1nn(C)c2c1C(C)(C)Cc1cnc(Nc3cccc(N4CCN(C)CC4)c3)nc1-2
15 | 41 (≈ 16.6 µg/mL) | 220 | 1440 | 3010 | CNC(=O)c1nn(C)c2c1C(C)(C)Cc1cnc(Nc3cccc(N(C)C)c3)nc1-2
16 | 121 (≈ 55.8 µg/mL) | 160 | 638 | 870 | CNC(=O)c1nn(C)c2c1C(C)(C)Cc1cnc(Nc3cccc(CN4CCOCC4)c3)nc1-2
17 | 47 (≈ 19.7 µg/mL) | 1 | 30 | 30 | CN1CCN(c2cccc(Nc3ncc4c(n3)-c3c(c(C(N)=O)nn3C)CC4)c2)CC1
18 | 56 (≈ 22.7 µg/mL) | 59 | 855 | 500 | CNC(=O)c1nn(C)c2c1C(C)(C)Cc1cnc(Nc3ccc(N(C)C)cc3)nc1-2
19 | 133 (≈ 61.4 µg/mL) | 36 | 535 | 350 | CNC(=O)c1nn(C)c2c1C(C)(C)Cc1cnc(Nc3ccc(CN4CCOCC4)cc3)nc1-2
20 | 211 (≈ 91.3 µg/mL) | 45 | 175 | 190 | CNC(=O)c1nn(C)c2c1CCc1cnc(Nc3ccc(N4CCN(C)CC4)cc3)nc1-2
21 | 51 (≈ 22.8 µg/mL) | 248 | 625 | 700 | CNC(=O)c1nn(C)c2c1C(C)(C)Cc1cnc(Nc3cccc(N4CCOCC4)c3)nc1-2
22 | 183 (≈ 87 µg/mL) | 29 | 1340 | 170 | CNC(=O)c1nn(C)c2c1C(C)(C)Cc1cnc(Nc3ccc(OC4CCN(C)CC4)cc3)nc1-2
23 | 98 (≈ 43.8 µg/mL) | 17 | 582 | 50 | CN1CCN(c2ccc(Nc3ncc4c(n3)-c3c(c(C(N)=O)nn3C)C(C)(C)C4)cc2)CC1
24 | 170 (≈ 80.7 µg/mL) | 55 | 1620 | 240 | CNC(=O)c1nn(C)c2c1C(C)(C)Cc1cnc(Nc3ccc(CN4CCN(C)CC4)cc3)nc1-2
